Sampled rows, rich in hits. Any-hit rate of the full collection: about 1.8%.
mABHD4 FP: ABHD4 (mouse) inhibition, primary FP screen. inhibition, % at 8.92 µM. actives 0.54% (n = 370,000). purified mABHD4, FP-Rh probe fluorescence polarization. Q8VD66;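 active = inhibition exceeding the mean over every tested compound plus 3 SD, cut at about 30% in these data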
Target sequence (Q8VD66 whole entry, looked up): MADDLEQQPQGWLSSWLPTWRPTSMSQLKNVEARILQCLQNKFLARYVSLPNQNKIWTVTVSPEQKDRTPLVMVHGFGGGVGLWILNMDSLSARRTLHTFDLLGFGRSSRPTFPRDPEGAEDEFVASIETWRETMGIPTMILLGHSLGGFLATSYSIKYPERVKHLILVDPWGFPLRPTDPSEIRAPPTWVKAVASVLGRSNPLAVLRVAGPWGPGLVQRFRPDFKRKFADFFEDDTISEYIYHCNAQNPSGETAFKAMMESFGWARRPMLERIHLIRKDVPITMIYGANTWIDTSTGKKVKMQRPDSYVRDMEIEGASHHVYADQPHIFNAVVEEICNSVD
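System: mouse ABHD4 enzyme, wild type / Medium: HEPES pH 7.0, NaCl, Pluronic buffer / Reagent: FP-Rh activity-based fluorescent probe / Control set: S159A mutant high control, sample median low control / Detection: fluorescence polarization with parallel and perpendicular emission, 525/598 nm / Schedule: 45 min + 60 min at 25 °C / Compound dosing: 8.92 µM, single dose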
TCR CD3 inh: human TCR-CD3 binding inhibition; inhibition, % at 9.4 µM; TAMRA-labeled TCR probe fluorescence, biochemical; actives 0.37% (n = 360,000); AID 651800;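 note: recombinant mutant TCR 2C K166C tagged with TAMRA read by polarization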
SIAE primary: human SIAE inhibition, primary screen; Q9HAT2; SIAE FP-Rh probe binding, fluorescence polarization; inhibition, % at 9.66 µM; actives 0.69% (n = 370,000); AID 1053197;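 active = inhibition above a cutoff: mean of compounds within the control limits plus 3 SD of those, cut at about 17% in these data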
ARNT TACC3 PPI: ARNT/TACC3 interaction disruption; actives 0.66% (n = 390,000); Q9Y6A5; AlphaScreen His-ARNT PAS-B/GST-TACC3 binding, luminescence; TACC3 fragment carries E629A point mutation; inhibition, % at 9.99 µM;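 active = mean inhibition of replicates at least 50% and at least half of replicates each reaching 50%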
HTRA1 inh: blocks human HTRA1 serine peptidase | Q92743 | recombinant HTRA1, FP-rhodamine activity-based probe, fluorescence polarization | inhibition, % at 5.96 µM | actives 0.5% (n = 340,000); in the data active = inhibition above about 36%
BSA TAMRA ctr: BSA probe counter-screen for TCR-CD3 inhibitors; shares compounds with TCR CD3 inh; TAMRA-labeled BSA probe fluorescence counterscreen; inhibition, % at 9.4 µM; actives 10% (n = 1,200); AID 652035; in the data active = inhibition above about 23%
TCR-CD3 inh conf: TCR-CD3 interaction inhibition, confirmation. TAMRA-labeled TCR probe fluorescence binding assay. shares compounds with TCR CD3 inh. actives 48% (n = 1,200). inhibition, % at 9.4 µM
Each line names hits and unclear results; the compound was inactive in the other large screens (follow-up assays come after a bar, where shown). Cut-off read from the data, not from the text of the source, unless noted: active = inhibition above about 19%; inactive = the rest.

CO[C@H]1CN(C)C(=O)c2cc(NC(=O)c3ccccc3)ccc2OC[C@H](C)N(C(C)=O)C[C@H]1C	none (no result: mABHD4 FP, TCR CD3 inh, SIAE primary, HTRA1 inh)
COc1ccccc1C(=O)NNC(=O)c1ccc(NC(=O)CC(C)C)cc1	TCR CD3 inh 31 | BSA TAMRA ctr inactive | TCR-CD3 inh conf 32
Cc1ccc(S(=O)(=O)Nc2ccccc2F)cc1C(=O)NNC(=O)c1ccccc1O	TCR CD3 inh 19.1 | BSA TAMRA ctr inactive | TCR-CD3 inh conf 25.2
COc1cc(/C=N/Nc2ccc(S(N)(=O)=O)cc2[N+](=O)[O-])cc(OC)c1O	none
COc1ccc(N2CC(C(=O)N3CCCC(C)C3)CC2=O)cc1 (configuration not stated)	TCR CD3 inh 141.6 | BSA TAMRA ctr inactive | TCR-CD3 inh conf inactive
Cc1noc(C)c1NC(=O)N[C@H]1CC[C@H](CC(=O)NCCCN(C)C)O[C@@H]1CO	none (no result: mABHD4 FP, TCR CD3 inh, SIAE primary, HTRA1 inh)
C[C@@H]1CN([C@H](C)CO)S(=O)(=O)c2ccc(/C=C/c3ccccc3)cc2O[C@@H]1CN(C)CC1CC1	none (no result: mABHD4 FP, TCR CD3 inh, SIAE primary, HTRA1 inh)
NC(=O)c1ccc(-n2nnnc2SCC(=O)c2ccc(O)c(O)c2)cc1	TCR CD3 inh 28 | BSA TAMRA ctr inactive | TCR-CD3 inh conf 39
Cc1ncc(CO)c(/C=N/NC(=O)c2cc3c(s2)CCCC3)c1O	TCR CD3 inh 37.5, ARNT TACC3 PPI 61.5 | BSA TAMRA ctr inactive | TCR-CD3 inh conf 26.5
COc1ccc(NC(=O)N2C[C@@H](O)COC[C@H]3O[C@@H](CC(=O)NCc4ccccc4OC)CC[C@@H]32)cc1	none (no result: mABHD4 FP, TCR CD3 inh, SIAE primary, HTRA1 inh)
O=C(NNC(=O)c1ccccc1OCc1ccc(F)cc1)c1ccccc1O	TCR CD3 inh 24.9 | BSA TAMRA ctr inactive | TCR-CD3 inh conf 23.2
Cc1c(OC(C(=O)O)c2ccccc2)ccc2c1oc(=O)c1ccccc12 (configuration not stated)	TCR CD3 inh 19.5 | BSA TAMRA ctr inactive | TCR-CD3 inh conf inactive
CN(C)S(=O)(=O)c1cccc(NC(=O)COC(=O)c2cc(-c3cccc(Br)c3)nc3ccccc23)c1	TCR CD3 inh 83 | BSA TAMRA ctr inactive | TCR-CD3 inh conf 56
CC(=O)Nc1ccc(NC(=O)CC(c2ccccc2)c2ccccc2)cc1	TCR CD3 inh 114 | BSA TAMRA ctr 23 | TCR-CD3 inh conf inactive
C[C@@H]1CN([C@H](C)CO)C(=O)Cc2cc(NC(=O)CCCCCC(=O)Nc3ccccc3N)ccc2O[C@H]1CN(C)CC1CCCCC1	none (no result: mABHD4 FP, TCR CD3 inh, SIAE primary, HTRA1 inh)
COCCN(C(=O)CC1C(=O)NCCN1Cc1ccc(-c2ccccc2)cc1)C(C)C (configuration not stated)	TCR CD3 inh 24.2 | BSA TAMRA ctr inactive | TCR-CD3 inh conf inactive
Cc1nc(NS(=O)(=O)c2ccccc2)sc1NC(=O)Nc1ccccc1	none
CC(C)c1cc(C(=O)O)c2ccccc2n1	TCR CD3 inh 34.4 | BSA TAMRA ctr inactive | TCR-CD3 inh conf inactive
C[C@H](CO)N1C[C@H](C)[C@@H](CN(C)CC2CCCCC2)Oc2ccc(NC(=O)CCC(F)(F)F)cc2C1=O	none (no result: mABHD4 FP, TCR CD3 inh, SIAE primary, HTRA1 inh)
O=C(O)c1cccc(N2C(=O)/C(=C/c3ccc(SCc4ccc(Cl)cc4)o3)SC2=S)c1	mABHD4 FP 32, TCR CD3 inh 20 | BSA TAMRA ctr inactive | TCR-CD3 inh conf inactive
CO[C@@H]1CN(C)C(=O)c2ccc(NC(=O)NC3CCCCC3)cc2OC[C@@H](C)N(CC2CCOCC2)C[C@H]1C	none (no result: mABHD4 FP, TCR CD3 inh, SIAE primary, HTRA1 inh)
COc1ccccc1/C=C1\SC(=O)N(CCC(=O)NNC(=O)c2ccccc2Cl)C1=O	none (no result: ARNT TACC3 PPI)
CO[C@@H]1CN(C)C(=O)c2ccc(NC(=O)C3CC3)cc2OC[C@H](C)N(C)C[C@H]1C	none (no result: mABHD4 FP, TCR CD3 inh, SIAE primary, HTRA1 inh)
O=C(NNC(=O)c1cc2ccccc2cc1O)NC1CCCCC1	TCR CD3 inh 21.9 (no result: ARNT TACC3 PPI) | BSA TAMRA ctr inactive | TCR-CD3 inh conf inactive
Cc1ccc(-c2nc3c(C)cc(Br)cn3c2Cc2ccsc2)cc1	TCR CD3 inh 23.0 (no result: ARNT TACC3 PPI, HTRA1 inh) | BSA TAMRA ctr inactive | TCR-CD3 inh conf inactive
CC(C)NC(=O)N(C)C[C@H]1Oc2ccc(NS(=O)(=O)c3ccccc3)cc2CC(=O)N([C@H](C)CO)C[C@@H]1C	none (no result: mABHD4 FP, TCR CD3 inh, SIAE primary, HTRA1 inh)
Oc1[nH]c2ccccc2c1N=Nc1nc2ccccc2s1	none
Cc1ccc(S(=O)(=O)Nc2cccc3c2O[C@@H](CN(C)C(=O)NC2CCCCC2)[C@@H](C)CN([C@H](C)CO)C3=O)cc1	none (no result: mABHD4 FP, TCR CD3 inh, SIAE primary, HTRA1 inh)
CNC[C@H]1Oc2ccc(NC(=O)Nc3ccc(OC)cc3)cc2CC(=O)N([C@H](C)CO)C[C@@H]1C	none (no result: mABHD4 FP, TCR CD3 inh, SIAE primary, HTRA1 inh)
Cc1ccc(NC(=O)COC(=O)c2csc3c2CCC(C)C3)cc1S(=O)(=O)N1CCCCC1 (configuration not stated)	TCR CD3 inh 19 | BSA TAMRA ctr inactive | TCR-CD3 inh conf inactive
O=C(C[C@H]1C[C@@H]2c3cc(NC(=O)c4ccc5c(c4)OCO5)ccc3O[C@@H]2[C@@H](CO)O1)NCC(F)(F)F	none (no result: mABHD4 FP, TCR CD3 inh, SIAE primary, HTRA1 inh)
Cc1cc2nc3ccc(=[N+](C)C)cc-3sc2cc1N	none (no result: mABHD4 FP, TCR CD3 inh, SIAE primary)
N#CC1=C(N)C(C#N)(C#N)C(c2ccc[nH]2)C2CCCC=C12 (configuration not stated)	TCR CD3 inh 21.1 | BSA TAMRA ctr inactive | TCR-CD3 inh conf inactive
COc1ccc2nc3cccc(OC)c3nc2c1	none
O=C(NCC[C@@H]1CC[C@@H](NC(=O)C2CC2)[C@H](CO)O1)c1ccc(F)cc1	none (no result: mABHD4 FP, TCR CD3 inh, SIAE primary, HTRA1 inh)
CCOc1cc(N2CCOCC2)c(OCC)cc1NC(=O)c1ccc(OC)cc1	none
COc1ccccc1C(=O)NCCC(=O)NNC(=O)c1ccccc1O	TCR CD3 inh 45 | BSA TAMRA ctr inactive | TCR-CD3 inh conf 30
O=C(Nc1ccc(F)c(Cl)c1)C1Cc2c(-c3ccc4c(c3)OCO4)ccnc2O1 (configuration not stated)	TCR CD3 inh 29 (no result: ARNT TACC3 PPI, HTRA1 inh) | BSA TAMRA ctr inactive | TCR-CD3 inh conf inactive
NC(=O)c1ccc(NC(=O)COC(=O)c2c3c(nc4ccccc24)/C(=C\c2cccs2)CCC3)cc1	TCR CD3 inh 20 | BSA TAMRA ctr inactive | TCR-CD3 inh conf inactive
CCC(=O)N1[C@@H](CO)[C@H](c2ccc(C3=CCCC3)cc2)[C@@H]1CNC(=O)CN(C)C	none (no result: mABHD4 FP, TCR CD3 inh, SIAE primary, HTRA1 inh)
COc1ccccc1NS(=O)(=O)c1cc(NC(=O)c2ccc(Cl)nc2)ccc1Cl	TCR CD3 inh 23 | BSA TAMRA ctr inactive | TCR-CD3 inh conf inactive
COc1ccc(NC(=O)NNC(=O)c2cc3ccccc3cc2O)cc1	TCR CD3 inh 24.7 | BSA TAMRA ctr inactive | TCR-CD3 inh conf 22.1
O=C(C[C@H]1C[C@@H]2c3cc(NC(=O)C4CCOCC4)ccc3O[C@@H]2[C@@H](CO)O1)NCc1ccccc1F	none (no result: mABHD4 FP, TCR CD3 inh, SIAE primary, HTRA1 inh)
CS(=O)(=O)Nc1ccc2c(c1)[C@@H]1C[C@H](CC(=O)NCc3ccccc3)O[C@@H](CO)[C@@H]1O2	none (no result: mABHD4 FP, TCR CD3 inh, SIAE primary, HTRA1 inh)
COc1ccccc1NS(=O)(=O)c1cccc(NC(=O)Nc2cccc(Cl)c2)c1	TCR CD3 inh 36 (no result: ARNT TACC3 PPI) | BSA TAMRA ctr inactive | TCR-CD3 inh conf inactive

Screens deposited in PubChem BioAssay by several laboratories.
